ChEMBL document CHEMBL1811913, “Trimethoxy-chalcone derivatives inhibit growth of Leishmania braziliensis: synthesis, biological evaluation, molecular modeling and structure-activity relationship (SAR)” (Bioorg Med Chem, 2011)
Active and inactive are the calls of the source. The rule behind the calls is not given here.

Tests used:
[1] = Selectivity index, ratio of CC50 for african green monkey Vero cells to IC50 for promastigotes form of Leishmania braziliensis MHOM/BR/75/M2904; type: functional
Leishmania braziliensis [2] = assay: Antileishmanial activity against promastigotes form of Leishmania braziliensis MHOM/BR/75/M2904 after 72 hrs; type: functional; details: MHOM/BR/75/M2904, 72 h
Method in brief: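 5.0 × 10^6 promastigotes/mL were exposed to 500, 100, 50, 25, 10, 5 and 1 (DMSO ≤1% final) at 28 °C for 72 h, and living parasites were counted in a Neubauer chamber. IC50 came from linear regression, mean ± standard error of three independent experiments.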

[3] = Cytotoxicity against african green monkey Vero cells after 72 hrs; type: cell-based; details: chlorocebus sabaeus
[4] = biological target: T1, Nitric oxide synthase, inducible (Mus musculus) (UniProt P29477); assay: Inhibition of iNOS-mediated LPS-induced nitric oxide production in mouse RAW264.7 cells; type: cell-based
T1 sequence (whole entry): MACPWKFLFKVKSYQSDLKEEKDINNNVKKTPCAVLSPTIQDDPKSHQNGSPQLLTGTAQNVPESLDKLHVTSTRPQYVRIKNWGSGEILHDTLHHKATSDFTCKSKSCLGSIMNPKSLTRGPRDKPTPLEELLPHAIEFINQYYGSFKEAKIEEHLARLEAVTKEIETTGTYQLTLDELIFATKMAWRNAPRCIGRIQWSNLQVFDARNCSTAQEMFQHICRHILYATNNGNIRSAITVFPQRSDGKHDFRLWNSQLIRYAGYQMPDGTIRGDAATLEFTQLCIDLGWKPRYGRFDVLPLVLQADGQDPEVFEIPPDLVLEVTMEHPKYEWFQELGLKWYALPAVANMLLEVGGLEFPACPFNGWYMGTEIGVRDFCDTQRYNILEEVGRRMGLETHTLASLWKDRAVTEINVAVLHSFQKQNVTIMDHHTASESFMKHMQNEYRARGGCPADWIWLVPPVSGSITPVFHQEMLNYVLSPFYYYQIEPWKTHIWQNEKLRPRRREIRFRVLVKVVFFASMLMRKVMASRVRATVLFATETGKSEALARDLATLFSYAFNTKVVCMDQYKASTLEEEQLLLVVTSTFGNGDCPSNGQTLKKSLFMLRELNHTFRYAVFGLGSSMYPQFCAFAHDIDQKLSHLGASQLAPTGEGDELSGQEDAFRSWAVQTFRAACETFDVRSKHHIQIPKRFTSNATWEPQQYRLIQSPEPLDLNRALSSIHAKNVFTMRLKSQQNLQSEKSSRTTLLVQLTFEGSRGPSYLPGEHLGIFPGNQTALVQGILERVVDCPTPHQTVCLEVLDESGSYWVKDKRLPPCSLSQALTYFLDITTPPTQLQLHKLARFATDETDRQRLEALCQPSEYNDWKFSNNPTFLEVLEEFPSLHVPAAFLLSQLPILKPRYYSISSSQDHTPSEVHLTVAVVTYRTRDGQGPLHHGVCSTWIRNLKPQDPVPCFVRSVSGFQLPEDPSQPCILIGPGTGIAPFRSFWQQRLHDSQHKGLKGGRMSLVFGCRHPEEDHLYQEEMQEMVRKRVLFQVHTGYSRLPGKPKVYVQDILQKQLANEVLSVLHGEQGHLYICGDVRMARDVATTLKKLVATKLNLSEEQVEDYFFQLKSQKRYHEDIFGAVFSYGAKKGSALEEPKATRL

Leishmania braziliensis [5] = assay: Antileishmanial activity against promastigotes form of Leishmania braziliensis MHOM/BR/75/M2904 at 50 uM after 72 hrs; type: functional
Vero = assay: Cytotoxicity against african green monkey Vero cells at 50 uM after 72 hrs; type: cell-based; details: chlorocebus sabaeus

| Structure (SMILES) | IC50 (Leishmania braziliensis [2]) [µM] | inhibition [4] | Ratio CC50/IC50 [1] | CC50 at 72 h [3] [µM] | inhibition (Leishmania braziliensis [5]) | Activity (Vero) |
| --- | --- | --- | --- | --- | --- | --- |
| COc1cc(OC)c(C(=O)/C=C/c2ccccc2Cl)cc1OC |  |  |  |  | inactive | Non-toxic |
| COc1cc(OC)c(C(=O)/C=C/c2cccc(Cl)c2)cc1OC | 15.4 |  | 24.8 | 382 |  |  |
| N=C(N)c1ccc(OCCCCCOc2ccc(C(=N)N)cc2)cc1 [PENTAMIDINE] | 6 |  |  |  |  |  |
| COc1cccc(/C=C/C(=O)c2cc(OC)c(OC)cc2OC)c1 | 14 |  | 21.1 | 295 |  |  |
| COc1cc(OC)c(C(=O)/C=C/c2ccc3c(c2)OCO3)c(OC)c1 |  |  |  |  | inactive | Non-toxic |

Second part, led by results:

| IC50 (Leishmania braziliensis [2]) [µM] | inhibition [4] | Structure (SMILES) | Ratio CC50/IC50 [1] | CC50 at 72 h [3] [µM] | inhibition (Leishmania braziliensis [5]) | Activity (Vero) |
| --- | --- | --- | --- | --- | --- | --- |
| 12.8 |  | COc1cc(OC)c(C(=O)/C=C/c2ccccc2)cc1OC | 30.6 | 392 |  |  |
| 194 |  | COc1cc(O)c(C(=O)/C=C/c2cccc(Cl)c2)c(OC)c1 | 1.8 | 341 |  |  |
|  | Active | COc1cc(OC)c(C(=O)/C=C/c2ccccc2Cl)c(OC)c1 |  |  |  |  |
| 29.7 |  | COc1cc(OC)c(C(=O)/C=C/c2ccc(Cl)cc2)cc1OC | 9.4 | 279 |  |  |
| 148 |  | COc1cc(OC)c(C(=O)/C=C/c2ccc(Cl)c(Cl)c2)cc1OC | 6.1 | 906 |  |  |
